Test system: Raji
Experiment: Inhibition of TPA-induced EBV-early antigen activation in human Raji cells assessed as remaining activity at 100 molar ratio per TPA after 48 hrs by immunofluorescence method relative to TPA
Format: cell-based
Conditions: human gammaherpesvirus 4
In short: (§1)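 Raji cells (EBV genome-carrying, virus nonproducer) grown in RPMI1640 with 10% FBS; 1 × 10^6 cells incubated 48 h at 37 °C in 1 mL medium with n-butyric acid (4 mmol), TPA (32 pmol) in DMSO, and test compound in 5 μL DMSO at 10, 100, 500 or 1000 mol ratio/TPA. EA-positive cells detected by indirect immunofluorescence with NPC patient serum, ≥500 cells counted; triplicates, expressed relative to butyrate+TPA control (100%).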

Row | Structure (SMILES) | Activity [%]
1 | CC(=O)O[C@@H]1[C@H](O)[C@@H](C)[C@]23OC(C)(C)[C@H]([C@H](OC(C)=O)[C@H](OC(=O)c4ccccc4)[C@]2(C)[C@H]1OC(=O)c1ccccc1)[C@H]3O | 76.3
2 | CC(=O)O[C@H]1[C@H](OC(=O)c2ccccc2)[C@@]2(C)[C@@H](OC(=O)/C=C/c3ccccc3)[C@@H](O)[C@@H]3[C@@H](OC(C)=O)[C@]2(OC3(C)C)[C@@](C)(O)[C@H]1OC(C)=O | 88.6
3 | CC(=O)O[C@H]1[C@H](OC(=O)c2ccccc2)C[C@](C)(O)[C@]23OC(C)(C)[C@H](C[C@H](OC(=O)c4ccco4)[C@]12CO)[C@H]3OC(=O)c1ccccc1 | 82.2
4 | CC(=O)O[C@H]1[C@@H]2C[C@@]3(OC2(C)C)[C@](C)([C@H]1OC(=O)c1ccccc1)[C@@H](OC(=O)c1ccccc1)[C@H](OC(C)=O)[C@H](OC(C)=O)[C@]3(C)O | 79.3
5 | CC(=O)O[C@@H]1[C@H](O)[C@@H](C)[C@]23OC(C)(C)[C@H]([C@H](OC(C)=O)[C@H](OC(=O)c4ccccc4)[C@]2(C)[C@H]1OC(=O)c1ccoc1)[C@H]3OC(C)=O | 87
6 | CC(=O)O[C@H]1[C@H](OC(=O)c2ccccc2)[C@@]2(C)[C@@H](OC(=O)/C=C/c3ccccc3)[C@@H](O)[C@@H]3[C@@H](O)[C@]2(OC3(C)C)[C@@](C)(O)[C@H]1OC(C)=O | 85
7 | CC(=O)O[C@@H]1[C@H](O)[C@@H](C)[C@]23OC(C)(C)[C@H](C[C@H](OC(=O)c4ccccc4)[C@]2(C)[C@H]1OC(=O)c1ccccc1)[C@H]3OC(C)=O | 81
8 | CC(=O)OC[C@]12[C@@H](OC(=O)c3ccco3)C[C@@H]3[C@@H](OC(=O)c4ccccc4)[C@]1(OC3(C)C)[C@@](C)(O)C[C@@H](OC(C)=O)[C@@H]2OC(C)=O | 81.9
9 | CC(=O)O[C@@H]1[C@H](O)[C@@H](C)[C@]23OC(C)(C)[C@H]([C@H](OC(C)=O)[C@H](OC(=O)c4ccccc4)[C@]2(C)[C@H]1OC(=O)c1ccccc1)[C@H]3OC(C)=O | 79.5

Test system: Raji
Experiment: Inhibition of TPA-induced EBV-early antigen activation in human Raji cells assessed as cell viability at 1000 molar ratio per TPA after 48 hrs by trypan blue staining method
Format: cell-based
Conditions: human gammaherpesvirus 4
In short: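 Raji cells treated 48 h at 37 °C with n-butyric acid (4 mmol), TPA (32 pmol) and test compound in DMSO at 1000 mol ratio/TPA; viability determined by Trypan Blue staining.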

Row | Structure (SMILES) | Cell viability [%]
10 | CC(=O)O[C@H]1[C@H](OC(=O)c2ccccc2)[C@@]2(C)[C@@H](OC(=O)/C=C/c3ccccc3)C[C@]3(O)C[C@]2(OC3(C)C)[C@@](C)(O)[C@H]1OC(C)=O | > 60
11 | CC(=O)O[C@@H]1[C@H](O)[C@@H](C)[C@]23OC(C)(C)[C@H]([C@H](OC(C)=O)[C@H](OC(=O)c4ccccc4)[C@]2(C)[C@H]1OC(=O)c1ccccc1)[C@H]3O | > 60
12 | CC(=O)O[C@H]1[C@H](OC(=O)c2ccccc2)[C@@]2(C)[C@@H](OC(=O)/C=C/c3ccccc3)[C@@H](O)[C@@H]3[C@@H](OC(C)=O)[C@]2(OC3(C)C)[C@@](C)(O)[C@H]1OC(C)=O | > 60
13 | CC(=O)O[C@H]1[C@H](OC(=O)c2ccccc2)C[C@](C)(O)[C@]23OC(C)(C)[C@H](C[C@H](OC(=O)c4ccco4)[C@]12CO)[C@H]3OC(=O)c1ccccc1 | > 60
14 | CC(=O)O[C@H]1[C@@H]2C[C@@]3(OC2(C)C)[C@](C)([C@H]1OC(=O)c1ccccc1)[C@@H](OC(=O)c1ccccc1)[C@H](OC(C)=O)[C@H](OC(C)=O)[C@]3(C)O | > 60
15 | CC(=O)O[C@@H]1[C@H](O)[C@@H](C)[C@]23OC(C)(C)[C@H]([C@H](OC(C)=O)[C@H](OC(=O)c4ccccc4)[C@]2(C)[C@H]1OC(=O)c1ccoc1)[C@H]3OC(C)=O | > 60
16 | CC(=O)O[C@H]1[C@H](OC(=O)c2ccccc2)[C@@]2(C)[C@@H](OC(=O)/C=C/c3ccccc3)[C@@H](O)[C@@H]3[C@@H](O)[C@]2(OC3(C)C)[C@@](C)(O)[C@H]1OC(C)=O | > 60
17 | CC(=O)O[C@@H]1[C@H](O)[C@@H](C)[C@]23OC(C)(C)[C@H](C[C@H](OC(=O)c4ccccc4)[C@]2(C)[C@H]1OC(=O)c1ccccc1)[C@H]3OC(C)=O | > 60
18 | CC(=O)OC[C@]12[C@@H](OC(=O)c3ccco3)C[C@@H]3[C@@H](OC(=O)c4ccccc4)[C@]1(OC3(C)C)[C@@](C)(O)C[C@@H](OC(C)=O)[C@@H]2OC(C)=O | > 60
19 | CC(=O)O[C@@H]1[C@H](O)[C@@H](C)[C@]23OC(C)(C)[C@H]([C@H](OC(C)=O)[C@H](OC(=O)c4ccccc4)[C@]2(C)[C@H]1OC(=O)c1ccccc1)[C@H]3OC(C)=O | > 60

Test system: Raji
Experiment: Inhibition of TPA-induced EBV-early antigen activation in human Raji cells after 48 hrs by immunofluorescence method relative to TPA
Format: cell-based
Conditions: human gammaherpesvirus 4
In short: as §1

Row | Structure (SMILES) | inhibition
20 | CC(=O)O[C@H]1[C@H](OC(=O)c2ccccc2)[C@@]2(C)[C@@H](OC(=O)/C=C/c3ccccc3)C[C@]3(O)C[C@]2(OC3(C)C)[C@@](C)(O)[C@H]1OC(C)=O | Dose-dependent effect
21 | CC(=O)O[C@@H]1[C@H](O)[C@@H](C)[C@]23OC(C)(C)[C@H]([C@H](OC(C)=O)[C@H](OC(=O)c4ccccc4)[C@]2(C)[C@H]1OC(=O)c1ccccc1)[C@H]3O | Dose-dependent effect
22 | CC(=O)O[C@H]1[C@H](OC(=O)c2ccccc2)[C@@]2(C)[C@@H](OC(=O)/C=C/c3ccccc3)[C@@H](O)[C@@H]3[C@@H](OC(C)=O)[C@]2(OC3(C)C)[C@@](C)(O)[C@H]1OC(C)=O | Dose-dependent effect
23 | CC(=O)O[C@H]1[C@H](OC(=O)c2ccccc2)C[C@](C)(O)[C@]23OC(C)(C)[C@H](C[C@H](OC(=O)c4ccco4)[C@]12CO)[C@H]3OC(=O)c1ccccc1 | Dose-dependent effect
24 | CC(=O)O[C@H]1[C@@H]2C[C@@]3(OC2(C)C)[C@](C)([C@H]1OC(=O)c1ccccc1)[C@@H](OC(=O)c1ccccc1)[C@H](OC(C)=O)[C@H](OC(C)=O)[C@]3(C)O | Dose-dependent effect
25 | CC(=O)O[C@@H]1[C@H](O)[C@@H](C)[C@]23OC(C)(C)[C@H]([C@H](OC(C)=O)[C@H](OC(=O)c4ccccc4)[C@]2(C)[C@H]1OC(=O)c1ccoc1)[C@H]3OC(C)=O | Dose-dependent effect
26 | CC(=O)O[C@H]1[C@H](OC(=O)c2ccccc2)[C@@]2(C)[C@@H](OC(=O)/C=C/c3ccccc3)[C@@H](O)[C@@H]3[C@@H](O)[C@]2(OC3(C)C)[C@@](C)(O)[C@H]1OC(C)=O | Dose-dependent effect
27 | CC(=O)O[C@@H]1[C@H](O)[C@@H](C)[C@]23OC(C)(C)[C@H](C[C@H](OC(=O)c4ccccc4)[C@]2(C)[C@H]1OC(=O)c1ccccc1)[C@H]3OC(C)=O | Dose-dependent effect
28 | CC(=O)OC[C@]12[C@@H](OC(=O)c3ccco3)C[C@@H]3[C@@H](OC(=O)c4ccccc4)[C@]1(OC3(C)C)[C@@](C)(O)C[C@@H](OC(C)=O)[C@@H]2OC(C)=O | Dose-dependent effect
29 | CC(=O)O[C@@H]1[C@H](O)[C@@H](C)[C@]23OC(C)(C)[C@H]([C@H](OC(C)=O)[C@H](OC(=O)c4ccccc4)[C@]2(C)[C@H]1OC(=O)c1ccccc1)[C@H]3OC(C)=O | Dose-dependent effect

Test system: Raji
Experiment: Inhibition of TPA-induced EBV-early antigen activation in human Raji cells at 1000 molar ratio per TPA after 48 hrs by immunofluorescence method relative to TPA
Format: cell-based
Conditions: human gammaherpesvirus 4
In short: as §1

Row | Structure (SMILES) | inhibition [%]
30 | CC(=O)O[C@@H]1[C@H](O)[C@@H](C)[C@]23OC(C)(C)[C@H]([C@H](OC(C)=O)[C@H](OC(=O)c4ccccc4)[C@]2(C)[C@H]1OC(=O)c1ccccc1)[C@H]3O | 100

Test system: Raji
Experiment: Inhibition of TPA-induced EBV-early antigen activation in human Raji cells at 500 molar ratio per TPA after 48 hrs by immunofluorescence method relative to TPA
Format: cell-based
Conditions: human gammaherpesvirus 4
In short: as §1

Row | Structure (SMILES) | inhibition [%]
31 | CC(=O)O[C@@H]1[C@H](O)[C@@H](C)[C@]23OC(C)(C)[C@H]([C@H](OC(C)=O)[C@H](OC(=O)c4ccccc4)[C@]2(C)[C@H]1OC(=O)c1ccccc1)[C@H]3O | 69.9

Test system: Raji
Experiment: Inhibition of TPA-induced EBV-early antigen activation in human Raji cells at 100 molar ratio per TPA after 48 hrs by immunofluorescence method relative to TPA
Format: cell-based
Conditions: human gammaherpesvirus 4
In short: as §1

Row | Structure (SMILES) | inhibition [%]
32 | CC(=O)O[C@@H]1[C@H](O)[C@@H](C)[C@]23OC(C)(C)[C@H]([C@H](OC(C)=O)[C@H](OC(=O)c4ccccc4)[C@]2(C)[C@H]1OC(=O)c1ccccc1)[C@H]3O | 23.7

Test system: Raji
Experiment: Inhibition of TPA-induced EBV-early antigen activation in human Raji cells at 10 molar ratio per TPA after 48 hrs by immunofluorescence method relative to TPA
Format: cell-based
Conditions: human gammaherpesvirus 4
In short: as §1

Row | Structure (SMILES) | inhibition [%]
33 | CC(=O)O[C@@H]1[C@H](O)[C@@H](C)[C@]23OC(C)(C)[C@H]([C@H](OC(C)=O)[C@H](OC(=O)c4ccccc4)[C@]2(C)[C@H]1OC(=O)c1ccccc1)[C@H]3O | 2.2

Source: ChEMBL document CHEMBL3868585, “Absolute Configuration of Dihydro-β-agarofuran Sesquiterpenes from Maytenus jelskii and Their Potential Antitumor-Promoting Effects” (J Nat Prod, 2016)
